# Source: ChEMBL document CHEMBL1125403, “Hybrid cholecystokinin-A antagonists based on molecular modeling of lorglumide and L-364,718” (J Med Chem, 1992)
# Biological target: T1, Cholecystokinin receptor type A (Rattus norvegicus, UniProt P30551)
# T1 sequence (P30551 whole entry): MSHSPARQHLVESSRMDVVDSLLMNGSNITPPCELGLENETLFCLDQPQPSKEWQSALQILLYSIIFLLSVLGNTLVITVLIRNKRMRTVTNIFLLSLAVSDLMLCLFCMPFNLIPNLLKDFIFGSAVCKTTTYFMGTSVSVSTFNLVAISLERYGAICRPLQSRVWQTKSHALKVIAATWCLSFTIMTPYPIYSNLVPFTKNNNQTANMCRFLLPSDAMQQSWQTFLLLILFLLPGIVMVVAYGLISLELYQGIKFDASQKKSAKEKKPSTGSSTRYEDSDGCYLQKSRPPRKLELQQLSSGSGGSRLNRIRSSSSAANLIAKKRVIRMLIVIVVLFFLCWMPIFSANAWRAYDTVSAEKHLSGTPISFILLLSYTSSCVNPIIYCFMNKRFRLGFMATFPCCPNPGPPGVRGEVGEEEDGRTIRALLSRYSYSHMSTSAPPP
# Assay: Displacement of [3H]L-364718 from Cholecystokinin type A receptor of rat pancreatic membranes
# Assay type: cell membranes, Membrane
# In short: (§1)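 Male Wistar rat pancreas membranes, homogenized in 10 mM Hepes pH 7.4/5 mM MgCl2/130 mM NaCl, stored at -80 °C. GF/B filtration, scintillation counting. Nonspecific binding with 10 μM lorglumide. IC50 from pseudo-Hill plots, Ki by Cheng-Prusoff. Mean ± SEM of three experiments.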
row,Ki [nM],SMILES
1,> 2000,O=C(NCC=C(c1ccccc1)c1ccccc1)c1cc2cccc3c2n1CCC3
2,470,O=C(NCC=C(c1ccccc1)c1ccccc1)c1ccc2ccccc2n1
3,400,O=C(NCCC=C(c1ccccc1)c1ccccc1)Nc1ccc(Cl)cc1
4,340,O=C(NCC=C(c1ccccc1)c1ccccc1)c1cc2ccccc2[nH]1

# Second part, the compound before the results:
row,SMILES,Ki [nM]
1,COc1ccc(C(=CCNC(=O)c2cc3ccccc3[nH]2)c2ccc(OC)cc2)cc1,> 4000
2,O=C(NCC=C(c1ccccc1)c1ccccc1)c1cnc2ccccc2c1,> 2000
3,O=C(NC/C=C/c1ccccc1)Nc1ccc(Cl)cc1,> 4000
4,O=C(NCC=C(c1ccccc1)c1ccccc1)c1ccnc2ccccc12,> 2000
5,CCCCCC(=CCNC(=O)Nc1ccc(Cl)cc1)CCCCC,200

# Biological target: T1, Cholecystokinin receptor type A
# Assay: Inhibition of [3H]L-364718 binding to cholecystokinin type A receptor in rat pancreas membranes
# Assay type: cell membranes, Membrane
# In short: as §1
row,Ki [nM],SMILES
1,> 2000,O=C(NCC=C(c1ccccc1)c1ccccc1)c1ccc(Cl)cc1
2,90,O=C(NCC=C(c1ccccc1)c1ccccc1)Nc1ccc(Cl)cc1
3,1000,O=C(NCC=C(c1ccccc1)c1ccccc1)c1cccc2ccccc12

# Further lines, the compound ahead of its results:
row,SMILES,Ki [nM]
1,CCCCCN(CCCCC)C(=O)[C@@H](CCC(=O)O)NC(=O)c1ccc(Cl)c(Cl)c1,49
2,O=C(NCC=C1c2ccccc2CCc2ccccc21)Nc1ccc(Cl)cc1,> 4000
3,Cc1cccc(NC(=O)NCC=C(c2ccccc2)c2ccccc2)c1,800
4,O=C(NCC=C(c1ccccc1)c1ccccc1)c1ccc2ccccc2c1,450
5,O=C(NCC=C(c1ccccc1)c1ccccc1)c1ccc(Cl)c(Cl)c1,400

# Biological target: T1, Cholecystokinin receptor type A
# Assay: Compound was evaluated for its ability to inhibit [3H]L-364718 binding Cholecystokinin type A receptor in rat pancreas membranes
# Assay type: cell membranes, Membrane
# In short: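 Male Wistar rat pancreas membranes, homogenized in 10 mM Hepes pH 7.4/5 mM MgCl2/130 mM NaCl, stored at -80 °C. […] GF/B filtration, scintillation counting. Nonspecific binding with 10 μM lorglumide. IC50 from pseudo-Hill plots, Ki by Cheng-Prusoff. Mean ± SEM of three experiments.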
row,Ki [nM],SMILES
1,> 2000,O=C(NCCC=C(c1ccccc1)c1ccccc1)c1cc2ccccc2[nH]1
